Data: ChEMBL document CHEMBL1821600, “Synthesis and antiviral evaluation of α-L-2'-deoxythreofuranosyl nucleosides” (Eur J Med Chem, 2011)
In brackets after ≈: the same amount, converted by molar mass. Activity calls are given as the source filed them. The rule behind the calls is not given here.

Legend:
Human alphaherpesvirus 1 [1] = assay: Antiviral activity against Herpes simplex virus type 1 infected in HEL cells assessed as inhibition of virus-induced cytopathicity upto 200 uM administered after 1 hr virus adsorption period; type: functional, organism-based
Summary of the method: (§1)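 Confluent cell monolayers (HEL for HSV-1 and HSV-2; Vero for parainfluenza-3, reovirus-1, Sindbis and Punta Toro; HeLa for Coxsackie B4 and RSV) in 96-well plates were inoculated with 100 CCID50 of virus. After 1 h adsorption, unbound virus was removed. Cells were then kept with compound at 200, 40, 8… μM. Cytopathicity was scored once untreated infected controls reached full CPE.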

Vaccinia virus = assay: Antiviral activity against Vaccinia virus infected in HEL cells assessed as inhibition of virus-induced cytopathicity upto 200 uM administered after 1 hr virus adsorption period; type: functional, organism-based; conditions: Orthopoxvirus vaccinia
Punta Toro virus = assay: Antiviral activity against Punta Toro virus infected in Vero cells assessed as inhibition of virus-induced cytopathicity upto 200 uM administered after 1 hr virus adsorption period; type: functional, organism-based; summary of the method: as §1
CCRF-CEM = assay: Cytotoxicity against human CEM cells at 100 ug/ml; type: cell-based
[2] = system: Vesicular stomatitis virus; assay: Antiviral activity against Vesicular stomatitis virus infected in HEL cells assessed as inhibition of virus-induced cytopathicity upto 200 uM administered after 1 hr virus adsorption period; type: functional, organism-based
Feline coronavirus = assay: Antiviral activity against Feline coronavirus infected in CRFK cells assessed as inhibition of virus-induced cytopathicity upto 200 uM administered after 1 hr virus adsorption period; type: functional, organism-based
Deoxynucleoside kinase = molecular target: T1, Deoxynucleoside kinase (Drosophila melanogaster, UniProt Q9XZT6); assay: Inhibition of Drosophila melanogaster deoxynucleoside kinase assessed as inhibition of [methyl-3H]dThd phosphorylation after 30 mins by scintillation counting
T1 sequence (Q9XZT6 whole entry): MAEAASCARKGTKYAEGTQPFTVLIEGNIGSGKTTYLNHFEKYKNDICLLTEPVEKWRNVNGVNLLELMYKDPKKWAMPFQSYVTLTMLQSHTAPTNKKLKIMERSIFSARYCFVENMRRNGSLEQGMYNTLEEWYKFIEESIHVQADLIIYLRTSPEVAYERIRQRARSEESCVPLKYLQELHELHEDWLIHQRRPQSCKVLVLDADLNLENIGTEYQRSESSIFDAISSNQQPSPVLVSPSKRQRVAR
Summary of the method: (§2)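 Recombinant enzyme (TK-1, TK-2, HSV-1 TK, VZV TK or Drosophila dNK) was used in 50 mM Tris/HCl pH 8.0 with 2.5 mM MgCl2, 10 mM DTT, 0.5 mM CHAPS, 3 mg/mL BSA, 2.5 mM ATP and 1 µM [methyl-3H]dThd. Compound was added as 5-fold dilutions, and reactions ran 30 min at 37 °C, still linear. Mixtures were spotted on DE-81 disks, washed in ammonium formate, water and ethanol, then scintillation counted. IC50 was determined.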

Influenza A virus [3] = assay: Antiviral activity against Influenza A virus H3N2 infected in MDCK cells assessed as inhibition of virus-induced cytopathicity upto 200 uM administered after 1 hr virus adsorption period; type: functional, organism-based
Human betaherpesvirus 5 = assay: Antiviral activity against Human cytomegalovirus infected in human HEL cells assessed as inhibition of virus-induced cytopathicity upto 200 uM administered after 1 hr virus adsorption period; type: functional, organism-based
[4] = Cytotoxicity against CRFK cells at 100 ug/ml; type: cell-based, Felis catus; conditions: cat
HEL = assay: Cytotoxicity against human HEL cells at 100 ug/ml; type: cell-based
[5] = molecular target: Thymidine kinase, cytosolic (Homo sapiens, UniProt P04183); assay: Inhibition of human recombinant cytosolic TK1 assessed as inhibition of [methyl-3H]dThd phosphorylation after 30 mins by scintillation counting; summary of the method: as §2
Chain of Thymidine kinase, cytosolic (P04183 whole entry): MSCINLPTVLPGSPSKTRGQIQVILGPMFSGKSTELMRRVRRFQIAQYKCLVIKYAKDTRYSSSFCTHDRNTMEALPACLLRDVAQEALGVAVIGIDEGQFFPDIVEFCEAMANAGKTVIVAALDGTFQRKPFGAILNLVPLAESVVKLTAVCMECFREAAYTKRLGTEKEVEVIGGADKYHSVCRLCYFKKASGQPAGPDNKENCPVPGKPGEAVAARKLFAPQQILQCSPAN

Human alphaherpesvirus 2 = assay: Antiviral activity against Herpes simplex virus type 2 infected in HEL cells assessed as inhibition of virus-induced cytopathicity upto 200 uM administered after 1 hr virus adsorption period; type: functional, organism-based; summary of the method: as §1
Coxsackievirus B4 = assay: Antiviral activity against Coxsackievirus B4 infected in HeLa cells assessed as inhibition of virus-induced cytopathicity upto 200 uM administered after 1 hr virus adsorption period; type: functional, organism-based; summary of the method: as §1
[6] = Inhibition of varicella zoster virus thymidine kinase assessed as inhibition of [methyl-3H]dThd phosphorylation after 30 mins by scintillation counting; parameters: species or system Human alphaherpesvirus 3; summary of the method: as §2
Human alphaherpesvirus 3 = assay: Antiviral activity against Varicella Zoster Virus infected in human HEL cells assessed as inhibition of virus-induced cytopathicity upto 200 uM administered after 1 hr virus adsorption period; type: functional, organism-based
Human respirovirus 3 = assay: Antiviral activity against Parainfluenza virus 3 infected in Vero cells assessed as inhibition of virus-induced cytopathicity upto 200 uM administered after 1 hr virus adsorption period; type: functional, organism-based; summary of the method: as §1
Influenza B virus = assay: Antiviral activity against influenza B virus infected in MDCK cells assessed as inhibition of virus-induced cytopathicity upto 200 uM administered after 1 hr virus adsorption period; type: functional, organism-based
[7] = system: Human immunodeficiency virus 2; assay: Antiviral activity against Human immunodeficiency virus type 2 ROD infected in human CEM cells assessed as inhibition of virus-induced giant cell formation after 4 days by microscopic method; type: functional, organism-based; conditions: CCRF-CEM; for EC50: Human immunodeficiency virus 2, ISOLATE ROD, 96 h
Summary of the method: (§3)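 CEM cells (~3×10^5 cells/cm³) were infected with 100 CCID50/mL of HIV-1(IIIB) or HIV-2(ROD) and seeded into wells containing serial compound dilutions. After 4 days at 37 °C, giant (syncytium) cell formation was scored microscopically.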

Influenza A virus [8] = assay: Antiviral activity against influenza A virus H1N1 infected in MDCK cells assessed as inhibition of virus-induced cytopathicity upto 200 uM administered after 1 hr virus adsorption period; type: functional, organism-based
[9] = molecular target: T2, Thymidine kinase 2, mitochondrial (Homo sapiens, UniProt O00142); assay: Inhibition of human mitochondrial TK2 assessed as inhibition of [methyl-3H]dThd phosphorylation after 30 mins by scintillation counting; summary of the method: as §2
T2 sequence (O00142 whole entry): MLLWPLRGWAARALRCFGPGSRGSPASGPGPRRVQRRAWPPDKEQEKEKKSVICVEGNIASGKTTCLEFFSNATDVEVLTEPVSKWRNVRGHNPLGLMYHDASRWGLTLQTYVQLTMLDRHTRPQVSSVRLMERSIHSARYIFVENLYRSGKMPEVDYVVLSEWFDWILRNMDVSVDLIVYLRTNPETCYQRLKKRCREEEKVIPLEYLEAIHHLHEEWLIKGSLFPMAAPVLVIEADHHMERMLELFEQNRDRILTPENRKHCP

[10] = system: Mammalian orthoreovirus 1; assay: Antiviral activity against Reovirus 1 infected in Vero cells assessed as inhibition of virus-induced cytopathicity upto 200 uM administered after 1 hr virus adsorption period; type: functional, organism-based; summary of the method: as §1
Sindbis virus = assay: Antiviral activity against Sindbis virus infected in Vero cells assessed as inhibition of virus-induced cytopathicity upto 200 uM administered after 1 hr virus adsorption period; type: functional, organism-based; summary of the method: as §1
HeLa = assay: Cytotoxicity against human HeLa cells at 100 ug/ml; type: cell-based
Vero = assay: Cytotoxicity against african green monkey Vero cells at 100 ug/ml; type: cell-based; conditions: chlorocebus sabaeus
[11] = Inhibition of Herpes simplex virus type 1 thymidine kinase assessed as inhibition of [methyl-3H]dThd phosphorylation after 30 mins by scintillation counting; parameters: species or system Human alphaherpesvirus 1; summary of the method: as §2
MDCK = assay: Cytotoxicity against MDCK cells at 100 ug/ml; type: cell-based, Canis lupus familiaris; conditions: dog
[12] = system: Human immunodeficiency virus 1; assay: Antiviral activity against Human immunodeficiency virus 1 3B infected in human CEM cells assessed as inhibition of virus-induced giant cell formation after 4 days by microscopic method; type: functional, organism-based; conditions: CCRF-CEM; for EC50: 96 h; summary of the method: as §3
[13] = system: Respiratory syncytial virus; assay: Antiviral activity against Respiratory syncytial virus infected in HeLa cells assessed as inhibition of virus-induced cytopathicity upto 200 uM administered after 1 hr virus adsorption period; type: functional, organism-based; summary of the method: as §1
[14] = Non-competitive inhibition of Herpes simplex virus type 1 thymidine kinase assessed as inhibition of [methyl-3H]dThd phosphorylation by scintillation counting; parameters: species or system Human alphaherpesvirus 1
Thymidylate kinase = Thymidylate kinase (Mycobacterium tuberculosis, UniProt P9WKE1); assay: Inhibition of Mycobacterium tuberculosis Thymidylate kinase
Chain of Thymidylate kinase (P9WKE1 whole entry): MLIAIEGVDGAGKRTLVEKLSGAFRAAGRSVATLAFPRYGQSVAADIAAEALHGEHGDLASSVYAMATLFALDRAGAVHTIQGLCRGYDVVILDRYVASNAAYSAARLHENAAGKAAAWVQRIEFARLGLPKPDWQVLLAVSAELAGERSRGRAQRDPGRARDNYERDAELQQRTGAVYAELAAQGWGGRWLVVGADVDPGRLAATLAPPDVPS

Human alphaherpesvirus 1 [15] = assay: Antiviral activity against TK-deficient Herpes simplex virus type 1 infected in HEL cells assessed as inhibition of virus-induced cytopathicity upto 200 uM administered after 1 hr virus adsorption period; type: functional, organism-based

Structure (SMILES) | inhibition (Human alphaherpesvirus 1 [1]) | inhibition (Vaccinia virus) | inhibition (Punta Toro virus) | Activity (CCRF-CEM) | inhibition [2] | inhibition (Feline coronavirus) | inhibition (Influenza A virus [3]) | inhibition (Human betaherpesvirus 5) | Activity [4] | Activity (HEL) | inhibition (Human alphaherpesvirus 2) | inhibition (Coxsackievirus B4) | inhibition (Human alphaherpesvirus 3) | inhibition (Human respirovirus 3) | inhibition (Influenza B virus) | inhibition (Influenza A virus [8]) | inhibition [10] | inhibition (Sindbis virus) | Activity (HeLa) | Activity (Vero) | also measured
Nc1ncnc2c1ncn2[C@H]1C[C@@H](O)CO1 | inactive | inactive | inactive | Non-toxic | inactive | inactive | inactive | inactive | Non-toxic | Non-toxic | inactive | inactive | inactive | inactive | inactive | inactive | inactive | inactive | Non-toxic | Non-toxic | IC50 (Deoxynucleoside kinase): > 904 µM; IC50 [5]: > 0.904 mM; IC50 [6]: > 200 µg/mL; EC50 [7]: > 100 µg/mL; IC50 [9]: > 904 µM; IC50 [11]: > 200 µg/mL; Activity (MDCK): Non-toxic; EC50 [12]: > 100 µg/mL; inhibition [13]: inactive
Nc1ccn([C@H]2C[C@@H](O)CO2)c(=O)n1 | inactive | inactive | inactive | Non-toxic | inactive | inactive | inactive | inactive | Non-toxic | Non-toxic | inactive | inactive | inactive | inactive | inactive | inactive | inactive | inactive | Non-toxic | Non-toxic | IC50 (Deoxynucleoside kinase): > 1010 µM; IC50 [5]: 1.01 mM; IC50 [6]: > 200 µg/mL; EC50 [7]: > 100 µg/mL; IC50 [9]: > 1010 µM; IC50 [11]: > 200 µg/mL; Activity (MDCK): Non-toxic; EC50 [12]: > 100 µg/mL; inhibition [13]: inactive
O=c1ccn([C@H]2C[C@@H](O)CO2)c(=O)[nH]1 | inactive | inactive | inactive | Non-toxic | inactive | inactive | inactive | inactive | Non-toxic | Non-toxic | inactive | inactive | inactive | inactive | inactive | inactive | inactive | inactive | Non-toxic | Non-toxic | IC50 (Deoxynucleoside kinase): > 1010 µM; IC50 [6]: > 200 µg/mL; EC50 [7]: > 100 µg/mL; IC50 [9]: 303 µM; IC50 [11]: > 200 µg/mL; Activity (MDCK): Non-toxic; EC50 [12]: > 100 µg/mL; inhibition [13]: inactive
Cc1cn([C@H]2C[C@@H](O)CO2)c(=O)[nH]c1=O | inactive | inactive | inactive | Non-toxic | inactive | inactive | inactive | inactive | Non-toxic | Non-toxic | inactive | inactive | inactive | inactive | inactive | inactive | inactive | inactive | Non-toxic | Non-toxic | Ki [14]: 20 µM; IC50 (Deoxynucleoside kinase): ≥ 942 µM; IC50 [6]: 26 µg/mL (≈ 123 µM); inhibition ([7]; ISOLATE ROD): inactive; IC50 [9]: 429 µM; Ki (Thymidylate kinase): 18 µM; IC50 [11]: 14 µg/mL (≈ 66 µM); Activity (MDCK): Non-toxic; inhibition [12]: inactive; inhibition (Human alphaherpesvirus 1 [15]): inactive; inhibition [13]: inactive
CC(=O)Nc1ccn([C@H]2C[C@@H](O)CO2)c(=O)n1 | inactive | inactive | inactive | Non-toxic | inactive | inactive | inactive | inactive | Non-toxic | Non-toxic | inactive | inactive | inactive | inactive | inactive | inactive | inactive | inactive | Non-toxic | Non-toxic | EC50 [7]: > 100 µg/mL; Activity (MDCK): Non-toxic; EC50 [12]: > 100 µg/mL; inhibition [13]: inactive
